Assay results taken from ChEMBL document CHEMBL1137821, “Design of non-nucleoside inhibitors of HIV-1 reverse transcriptase with improved drug resistance properties. 1” (J Med Chem, 2004).

Key:
[1] = target: T1, Human immunodeficiency virus type 1 reverse transcriptase (Human immunodeficiency virus 1, UniProt Q72547); experiment: Concentration required for 50% inhibition of human immunodeficiency virus type 1 reverse transcriptase mutant type Cys181
[2] = target: T1, Human immunodeficiency virus type 1 reverse transcriptase; experiment: Concentration required for 50% inhibition of human immunodeficiency virus type 1 reverse transcriptase Ile100
MT4 [3] = experiment: Inhibitory concentration against nevirapine resistant human immunodeficiency virus type 1 mutant type Tyr181Cys was determined in MT-4 cells; type: functional, cell-based
Outline: (§1)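 Whole-cell antiviral assay in MT4 cells, a human T-cell lymphotropic virus-transformed line. Cells were infected with wild-type HIV-1 strain IIIB or with nevirapine-resistant HIV-1 carrying the Tyr181Cys RT mutation. Inhibition was read by a propidium iodide-based colorimetric assay that estimates DNA content.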

MT4 [4] = experiment: Inhibitory concentration against human immunodeficiency virus type 1 was determined in MT-4 cells; type: functional, cell-based; outline: as §1
[5] = target: T1, Human immunodeficiency virus type 1 reverse transcriptase; experiment: Concentration required for 50% inhibition of human immunodeficiency virus type 1 reverse transcriptase mutant type Ile100
Outline: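 Inhibition of mutant HIV-1 RT enzyme, tested alongside wild-type RT; IC50 values are the mean of two independent experiments.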

Compound | IC50 [1] | IC50 [2] | IC50 (MT4 [3]) | IC50 (MT4 [4]) | IC50 [5]
CCCc1c([S+]([O-])C2CCCCC2)c2cc(Cl)ccc2[nH]c1=O (stereo unspecified) | 1260 nM | 2380 nM | 2210 nM | 240 nM | 
CCCc1c(OC2CCCCC2)c2cc(Cl)ccc2[nH]c1=O | 1130 nM |  | 600 nM | 30 nM | 1360 nM
CC(C)c1c(OC2CCCCC2)c2cc(Cl)ccc2[nH]c1=O | 2500 nM |  | 710 nM | 50 nM | 1960 nM
CCCc1c(SC2CCCCC2)c2cc(Cl)ccc2[nH]c1=O | 860 nM | 1610 nM | 360 nM | 100 nM | 
